A number with no mark means an inactive call.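 Rule for the calls, unless noted: active = growth inhibition above 25% in both replicates, a cutoff set 3 SD above the mean; inconclusive = above 25% in only one replicate; inactive = the rest.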
Test: OD615 S. cerevisiae growth inhibition, permissive medium, pilot counter-assay, permissive growth control for S. cerevisiae lifespan shortening project (AID 705)
Conditions: OD615, 24 h, at 10 µM, hits give high values
How it was run: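 assay system = Saccharomyces cerevisiae strain carrying genetically modified DeaD replicative-lifespan system | technique = absorbance (optical density) at 615 nm | buffer or medium = permissive raffinose/galactose medium | timing = cells pre-grown 4 h, then 24 h compound exposure, 30 °C humidified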

SMILES	growth inhibition [%]
CC(C)CC(NS(=O)(=O)c1ccc2c(c1)oc(=O)n2C)C(=O)NCc1cccnc1 (stereo not drawn)	-0.43
Cc1csc2ncc(C(=O)NCc3ccccn3)c(=O)n12	-10.9
O=S(=O)(c1ccccc1)N1CCN(C2CCN(Cc3ccccc3)CC2)CC1	-10.8
C=CCn1c(SCC(=O)Nc2cc(C)nn2-c2ccccc2)nnc1C1CCCCC1	-7.09
Cc1ccc(C)c(N2CCN(C(=O)c3cc4ccccc4oc3=O)CC2)c1	-11.6
COc1cc2c(cc1OC)C1=C(C#N)CN(C3CCCCC3)CN1CC2	-11.3
Cn1c(=O)oc2cc(S(=O)(=O)N3CCCC3)ccc21	4.02
CC(=O)Nc1ccc(NC2(C)C(=O)c3ccccc3C2=O)cc1	-0.27
COc1cccc(-c2nc(CS(=O)CC(=O)NCc3ccccc3Cl)c(C)o2)c1 (stereo not drawn)	-0.545
CC(=O)c1ccc(C(=O)Nc2ccc(N3CCOCC3)cc2)cc1	-0.45
CCOC(=O)N1CCC(N2C(=O)c3ccc(C(=O)NCc4ccc(F)cc4)cc3C2=O)CC1	-0.31
Cc1ccccc1Cn1c(=O)[nH]c2ccccc21	-1.87
Cc1c(C#N)c2ccccc2n1CC(=O)NCCc1c[nH]c2ccccc12	-12.2
CCOC(=O)c1sc(NC(=O)c2ccc(Cl)s2)cc1C	-0.47
COc1ccc(OC)c(NC(=O)c2c(NC(=O)CNCc3ccco3)sc3c2CCC3)c1	-0.125
CCCOc1ccc(N2C(=O)CC(N3CCN(c4ccccc4F)CC3)C2=O)cc1 (stereo not drawn)	-0.95
CC(=O)Nc1nonc1-c1nc2ccccc2n1Cc1nnc(C)o1	3.66
Cc1ccsc1C1NC(=O)c2c(sc3c2CCN(C)C3)N1 (stereo not drawn)	-1.86
O=S(=O)(c1ccccc1)n1ccc2ccccc21	-3
CCCS(=O)(=O)N1CCn2c(nc3ccccc32)C1	0.585

SMILES	growth inhibition [%]
Cc1ccc(C2/C(=C(/O)c3ccccc3)C(=O)C(=O)N2CCN2CCOCC2)o1 (stereo not drawn)	8.83
CC(NC(=O)Cc1ccccc1)c1nc2ccccc2[nH]1 (stereo not drawn)	-3.99
CCOC(=O)/C=C/S(=O)(=O)c1ccc(NC(C)=O)cc1	-24.4
COc1ccc2oc(-c3ccccc3)c(C(=O)N3CCOCC3)c2c1	2.58
COc1ccccc1NC(=O)NCCN1C(=O)C2C3C=CC(C3)C2C1=O (stereo not drawn)	-16.2
CCOC(=O)c1oc2cc(O)ccc2c(=O)c1-c1ccccc1OC	-11.6
CC(=O)NC(CCS(C)(=O)=O)C(=O)Nc1ccc(Oc2ccccc2)cc1 (stereo not drawn)	-7.71
O=C(NCc1ccncc1)C(F)(F)C(F)(F)C(=O)NCc1ccncc1	-0.215
COc1ccc(Cl)cc1N1C(=O)C2CCCN2C1c1ccccc1F (stereo not drawn)	2.31
COc1ccc(C)cc1NC(=O)c1cnc2scc(C)n2c1=O	9.45
CC(C)Cn1c(CNC(=O)c2ccccc2)nc2ccccc21	-4.34
Cc1cccc(Nc2ncnc3nc[nH]c23)c1	3.02
COCCn1c(SCCN2CCOCC2)nc2c1c(=O)[nH]c(=O)n2C	-0.205
CSCCC(/C(O)=C(\C#N)c1nc2ccccc2[nH]1)N1C(=O)c2ccccc2C1=O (stereo not drawn)	-14.1
Cc1sc2nc(SC(C)C)nc(N)c2c1C	6.53
O=C(O)C1C2C=CC(C2)C1C(=O)OCC1CCCO1 (stereo not drawn)	-6.31
O=C(OCCN(C1=NS(=O)(=O)c2ccccc21)c1ccc(Cl)cc1)c1ccco1	-15.9
Brc1ccc(-c2noc(COc3ccc4c(c3)CCC4)n2)o1	-10.2
CCOC(=O)N1CCC(Nc2cc(C)nc3c(-c4ccccc4OC)c(C)nn23)CC1	-2.85

Test: Restrictive medium S. cerevisiae growth inhibition, OD615, pilot screen of yeast lifespan reduction project, restrictive growth control (AID 706;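 active = growth inhibition above a set limit, 3 SD over mean compound inhibition, in both replicates, cut at about 43% in these data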;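 note: modified DeaD lifespan yeast strain shifted to restrictive glucose medium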)
Conditions: OD615, 48 h, at 10 µM, hits give high values
How it was run: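 System: modified S. cerevisiae. Buffer or medium: CSMM-D glucose medium. Incubation: 4 h pre-growth plus 48 h compound exposure, 30 °C. Detection: absorbance (optical density) measured at 615 nm.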

SMILES	growth inhibition [%]
CC(C)CC(NS(=O)(=O)c1ccc2c(c1)oc(=O)n2C)C(=O)NCc1cccnc1 (stereo not drawn)	15.8
Cc1csc2ncc(C(=O)NCc3ccccn3)c(=O)n12	3.67
O=S(=O)(c1ccccc1)N1CCN(C2CCN(Cc3ccccc3)CC2)CC1	-0.305
C=CCn1c(SCC(=O)Nc2cc(C)nn2-c2ccccc2)nnc1C1CCCCC1	-6.5
Cc1ccc(C)c(N2CCN(C(=O)c3cc4ccccc4oc3=O)CC2)c1	-15.9
COc1cc2c(cc1OC)C1=C(C#N)CN(C3CCCCC3)CN1CC2	4.15
Cn1c(=O)oc2cc(S(=O)(=O)N3CCCC3)ccc21	-7.37
CC(=O)Nc1ccc(NC2(C)C(=O)c3ccccc3C2=O)cc1	-3.77
COc1cccc(-c2nc(CS(=O)CC(=O)NCc3ccccc3Cl)c(C)o2)c1 (stereo not drawn)	5.44
CC(=O)c1ccc(C(=O)Nc2ccc(N3CCOCC3)cc2)cc1	2.98
CCOC(=O)N1CCC(N2C(=O)c3ccc(C(=O)NCc4ccc(F)cc4)cc3C2=O)CC1	-4.59
Cc1ccccc1Cn1c(=O)[nH]c2ccccc21	4.58
Cc1c(C#N)c2ccccc2n1CC(=O)NCCc1c[nH]c2ccccc12	5.17
CCOC(=O)c1sc(NC(=O)c2ccc(Cl)s2)cc1C	-4.72
COc1ccc(OC)c(NC(=O)c2c(NC(=O)CNCc3ccco3)sc3c2CCC3)c1	-0.495
CCCOc1ccc(N2C(=O)CC(N3CCN(c4ccccc4F)CC3)C2=O)cc1 (stereo not drawn)	-3.87
CC(=O)Nc1nonc1-c1nc2ccccc2n1Cc1nnc(C)o1	2.84
Cc1ccsc1C1NC(=O)c2c(sc3c2CCN(C)C3)N1 (stereo not drawn)	1.39
O=S(=O)(c1ccccc1)n1ccc2ccccc21	5.11
CCCS(=O)(=O)N1CCn2c(nc3ccccc32)C1	-2.62

SMILES	growth inhibition [%]
Cc1ccc(C2/C(=C(/O)c3ccccc3)C(=O)C(=O)N2CCN2CCOCC2)o1 (stereo not drawn)	8.54
CC(NC(=O)Cc1ccccc1)c1nc2ccccc2[nH]1 (stereo not drawn)	-1.91
CCOC(=O)/C=C/S(=O)(=O)c1ccc(NC(C)=O)cc1	-13.2
COc1ccc2oc(-c3ccccc3)c(C(=O)N3CCOCC3)c2c1	-8.54
COc1ccccc1NC(=O)NCCN1C(=O)C2C3C=CC(C3)C2C1=O (stereo not drawn)	-7.88
CCOC(=O)c1oc2cc(O)ccc2c(=O)c1-c1ccccc1OC	-0.685
CC(=O)NC(CCS(C)(=O)=O)C(=O)Nc1ccc(Oc2ccccc2)cc1 (stereo not drawn)	-16.7
O=C(NCc1ccncc1)C(F)(F)C(F)(F)C(=O)NCc1ccncc1	-3.65
COc1ccc(Cl)cc1N1C(=O)C2CCCN2C1c1ccccc1F (stereo not drawn)	-4.76
COc1ccc(C)cc1NC(=O)c1cnc2scc(C)n2c1=O	-0.68
CC(C)Cn1c(CNC(=O)c2ccccc2)nc2ccccc21	-13.4
Cc1cccc(Nc2ncnc3nc[nH]c23)c1	32.5
COCCn1c(SCCN2CCOCC2)nc2c1c(=O)[nH]c(=O)n2C	-4.84
CSCCC(/C(O)=C(\C#N)c1nc2ccccc2[nH]1)N1C(=O)c2ccccc2C1=O (stereo not drawn)	-11.8
Cc1sc2nc(SC(C)C)nc(N)c2c1C	7.72
O=C(O)C1C2C=CC(C2)C1C(=O)OCC1CCCO1 (stereo not drawn)	1.68
O=C(OCCN(C1=NS(=O)(=O)c2ccccc21)c1ccc(Cl)cc1)c1ccco1	-5.49
Brc1ccc(-c2noc(COc3ccc4c(c3)CCC4)n2)o1	-11.6
CCOC(=O)N1CCC(Nc2cc(C)nc3c(-c4ccccc4OC)c(C)nn23)CC1	-0.57
